According to ChEMBL document CHEMBL1128514, “9-substituted acridine derivatives with long half-life and potent antitumor activity: synthesis and structure-activity relationships” (J Med Chem, 1995):
pIC50: −log10 of the molar value. Several values for one entry are separate records, joined by “and”; a condition that tells them apart may be missing. Equal values may be shown once.

What was measured:
[1] = test system: HL-60; assay: In vitro cytotoxicity against human leukemic HL-60 cell line.; type: functional, cell-based
Summary of the method: (§1)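 Growth inhibition over 72 h by XTT tetrazolium microculture assay with phenazine methosulfate-XTT for 6 h at 37 °C. Absorbance read at 450 and 630 nm. Six to seven concentrations per compound; IC50 from median-effect plot.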

[2] = test system: CCRF S-180; assay: The compound was tested for the cytotoxicity against S180 cell lines; type: functional, cell-based; settings: Mus musculus; summary of the method: as §1
[3] = biological target: DNA topoisomerase II (Homo sapiens, UniProt P11388+Q02880); assay: In vitro 50% inhibition of topoisomerase II mediated k-DNA decatenation; type: protein assay
[4] = test system: L1210; assay: The compound was tested for the cytotoxicity against L1210 cell lines; type: functional, cell-based; settings: Mus musculus; summary of the method: as §1
[5] = test system: DC3F/AD-II; assay: The compound was tested for the cytotoxicity against human leukemic DC-3F/ADII cell lines, activity is expressed as IC50 values.; type: functional, cell-based; settings: Cricetulus griseus
[6] = test system: CEM-VM1; assay: The compound was tested for the cytotoxicity against human leukemic CEM/VM-1 cell lines; type: functional, cell-based
[7] = test system: CCRF-CEM; assay: The compound was tested for the cytotoxicity against human leukemic CCRF-CEM cell lines; type: functional, cell-based
[8] = The compound was tested for the cytotoxicity DC-3F cell lines; type: functional, cell-based; settings: Cricetulus griseus, DC3F
[9] = test system: CEM-VLB; assay: The compound was tested for the cytotoxicity against human leukemic CEM/VBL cell lines; type: functional, cell-based
[10] = species on record: Mus musculus; assay: Average tumor volume of the B-16 melanoma; type: functional
Summary of the method: (§2)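 BD2F1 female mice, 19-21 g, given subcutaneous 0.2 mL solid tumor brei; dosed ip in DMSO daily for 5 days from day 3 (AHMA 7.5-10 mg/kg, VP-16 10, m-AMSA 5 mg/kg). Tumor volume on day 14 as length × width × width/2 (mm3), expressed as T/C versus untreated. Five mice per dose; DMSO-only group included; two experiments.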

[11] = test system: Mus musculus; assay: The compound (10 mg/kg, ip) was tested for change in average weight of BDF2 mice bearing Lewis lung carcinoma.
[12] = species on record: Mus musculus; assay: Average tumor volume of the E0771 mammary adenocarcinoma,; type: functional; summary of the method: as §2
[13] = species on record: Mus musculus; assay: Average tumor volume of the Lewis lung carcinoma; type: functional; summary of the method: as §2
[14] = test system: Mus musculus; assay: The compound (7.5 mg/kg, ip) was tested for change in average weight of BDF2 mice bearing Lewis lung carcinoma.; type: functional
Summary of the method: (§3)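 BD2F1 female mice, 19-21 g, carrying subcutaneous tumor brei (0.2 mL); compounds in DMSO given ip once daily × 5 starting day 3. Average body weight change (g) taken on day 14. Five mice per dose; untreated and DMSO-vehicle controls.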

[15] = test system: Mus musculus; assay: The compound ( ip) was tested for change in average weight of BDF2 mice bearing E0771 mammary adenocarcinoma.
[16] = test system: Mus musculus; assay: The compound (7.5 mg/kg, ip) was tested for change in average weight of BDF2 mice bearing E0771 mammary adenocarcinoma; type: functional; summary of the method: as §3
[17] = test system: Mus musculus; assay: The compound (7.5 mg/kg, ip) was tested for change in average weight of BDF2 mice bearing B16 melanoma.; type: functional; summary of the method: as §3
[18] = test system: Mus musculus; assay: The compound (10 mg/kg, ip) was tested for change in average weight of BDF2 mice bearing B16 melanoma.

Row | Compound | pIC50 [1] | IC50 [3] [nM] | pIC50 [4] | further results
1 | CC(=O)CCC(=O)Nc1cc(COC(=O)CCC(C)=O)cc(Nc2c3ccccc3nc3ccccc23)c1 | 7.82 | < 1000 | 7.01 | pIC50 [2]: 7.01
2 | CNC(=O)OCc1ccc(Oc2c3ccccc3nc3ccccc23)cc1 | 6.17 | 20000 | – | –
3 | COc1ccc2c(Oc3ccc(COC(=O)NC(C)C)cc3)c3ccccc3nc2c1 | 6.38 | > 100000 | – | –
4 | CC(=O)OCc1cc(N)cc(Nc2c3ccccc3nc3ccccc23)c1 | 7.55 | – | 7.47 | –
5 | CNC(=O)OCc1ccc(Sc2c3ccccc3nc3ccccc23)cc1 | 5.71 | 20000 | – | –
6 | CNC(=O)OCc1ccc(Oc2c3ccccc3nc3cc(OC)ccc23)cc1 | 6.02 | 50000 | – | –
7 | O=C(O)CCC(=O)Nc1cc(COC(=O)CCC(=O)O)cc(Nc2c3ccccc3nc3ccccc23)c1 | 5.37 | > 100000 | 6.00 | pIC50 [2]: 5.74
8 | OCc1ccc(Oc2c3ccccc3nc3ccccc23)cc1 | 4.89 | > 100000 | – | –
9 | CC(C)NC(=O)OCc1ccc(Oc2c3ccccc3nc3ccccc23)cc1 | 5.83 | 20000 | – | –
10 | CC(=O)CCC(=O)Nc1cc(CO)cc(Nc2c3ccccc3nc3ccccc23)c1 | 7.60 | < 1000 | 7.35 | pIC50 [2]: 7.15
11 | Nc1cc(CO)cc(Nc2c3ccccc3nc3ccccc23)c1 | – | 1000 | 7.80 | pIC50 [5]: 7.27; pIC50 [6]: 5.80; pIC50 [2]: 7.52; pIC50 [7]: 6.58; pIC50 [8]: 8.30; pIC50 [9]: 5.42
12 | COc1ccc2c(Sc3ccc(COC(=O)NC(C)C)cc3)c3ccccc3nc2c1 | 5.81 | > 100000 | – | –
13 | COc1ccc2c(Oc3ccc(CO)cc3)c3ccccc3nc2c1 | 5.98 | 20000 | – | –
14 | O=C(O)CCC(=O)Nc1cc(CO)cc(Nc2c3ccccc3nc3ccccc23)c1 | 5.30 | 20000 | 6.48 | pIC50 [2]: 5.97
15 | Cl.Nc1cc(CO)cc(Nc2c3ccccc3nc3ccccc23)c1 | 7.60 | – | – | T/C [10]: 0.23 and 0.18; AWC [11]: -0.4 g; T/C [12]: 0.13 and 0.14; T/C [13]: 0.55 and 0.23; AWC [14]: 0.1 g; AWC [15]: 0.6 g; AWC [16]: 0.6 g; AWC [17]: -0.3 g; AWC [18]: -1.9 g
16 | OCc1ccc(Sc2c3ccccc3nc3ccccc23)cc1 | 5.48 | > 100000 | – | –
17 | CNC(=O)OCc1ccc(Sc2c3ccccc3nc3cc(OC)ccc23)cc1 | 5.57 | > 100000 | – | –
18 | CC(C)NC(=O)OCc1ccc(Sc2c3ccccc3nc3ccccc23)cc1 | 5.55 | 50000 | – | –
19 | COc1ccc2c(Sc3ccc(CO)cc3)c3ccccc3nc2c1 | 5.74 | 50000 | – | –
20 | CC(=O)Nc1cc(CO)cc(Nc2c3ccccc3nc3ccccc23)c1 | 7.74 | – | 7.55 | –
